Experimental data as given in ChEMBL document CHEMBL5038647, “Elastase Inhibitor Cyclotheonellazole A: Total Synthesis and In Vivo Biological Evaluation for Acute Lung Injury” (J Med Chem, 2022).
Values joined by “and” are separate entries in the source; they are usually repeats but may differ in a detail not shown here. Identical values can stand only once. Active and inactive are the calls of the source. The rule behind the calls is not given here. *1 amine or outer side, *2 acyl side, *3 side chain or, on linkers, in order; H or OH if unused. Where a SMILES comes first, the peptide text is derived from it. Bridges are numbered along the chain shown (N, C = ends). [ ]: non-standard residue; d: D form. The star is where a group is joined. X2 = O=C(/C=C/c1csc([C@H](Cc2ccc(O)cc2)N[*:1])n1)[*:2]; X1 = CC[C@H](C)[C@H](N[*:1])C(=O)C(=O)[*:2]; X3 = CC[C@H](C)[C@H](N[*:1])C(O)C(=O)[*:2]; Benzoyl(4-OH) = O=C(c1ccc(O)cc1)*; Cya = N[C@@H](CS(=O)(=O)O)C(=O)O; MeOSuc = COC(=O)CCC(=O)*; Nva = CCC[C@H](N)C(=O)O; Dap = NC[C@H](N)C(=O)O; CH2Cl = ClC*

Assays:
[1] = Inhibition of porcine pancreatic elastase incubated for 40 mins in presence of DQ elastin substrate by fluorescence multiwell plate reader; design: species or system Sus scrofa
How it was run: (§1)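 Fluorescence elastase assay with DQ elastin substrate at 25 μg/mL and either porcine pancreatic elastase at 0.4 U/mL or human neutrophil elastase at 0.2 U/mL. Enzyme, substrate and increasing inhibitor concentrations were incubated 40 min at rt in the dark, then read at ex 485/em 535 nm. Each experiment was run three times; paired Student's t test against controls.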

[2] = Inhibition of elastase (unknown origin); design: species or system Homo sapiens
How it was run: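 EnzChek kit, DQ elastin substrate 25 μg/mL with porcine pancreatic elastase 0.4 U/mL or human neutrophil elastase 0.2 U/mL. Increasing inhibitor concentrations, 40 min at room temperature in the dark. Fluorescence read at ex 485/em 535 nm. Three repeats; paired Student's t test against controls.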

Mus musculus [3] = assay: Antiinflammatory activity against bleomycin-induced acute lung injury C57BL/6 mouse model assessed as reduction in lung edema by measuring reduction in lung wet/dry ratio at 30 mg/kg, ip administered for upto 5 days relative to control; type: functional, organism-based; details: time day <=5
How it was run: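 Same BLM model: C57BL/6J males, intratracheal BLM 4 mg/kg, then 30 mg/kg ip daily up to 5 days in 10% DMSO/90% saline, sacrifice day 6, n = 8 per group. Left lungs were weighed immediately, dried at 78 °C for 48 h to stable weight and reweighed to give the wet/dry ratio. Dead animals were excluded.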

Mus musculus [4] = assay: Antiinflammatory activity against bleomycin-induced acute lung injury C57BL/6 mouse model assessed as fold reduction in lung edema by measuring thickness of the alveolar deterioration at 30 mg/kg, ip administered for upto 5 days by HE-staining relative to control; type: functional; details: time day <=5
How it was run: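 Male C57BL/6J mice, 8 weeks old, n = 8/group. ALI induced by intratracheal BLM (4 mg/kg, in 0.1 mL saline) under chloral hydrate anaesthesia; sham controls got saline. Drug given ip at 30 mg/kg in 10% DMSO/90% saline daily for up to 5 days. Sacrifice on day 6; right lung formalin-fixed, 4 μm HE sections, three images per lung, blinded histologist scoring; dead animals excluded.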

Mus musculus [5] = assay: Antiinflammatory activity against bleomycin-induced acute lung injury C57BL/6 mouse model assessed as reduction in pathological changes in lung at 30 mg/kg, ip administered for upto 5 days by HE-staining based assay; type: functional, organism-based; details: time day <=5
How it was run: (§2)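 Male C57BL/6J mice, 8 weeks old, n = 8 per group, anaesthetised with chloral hydrate. ALI was induced by intratracheal BLM 4 mg/kg in 0.1 mL saline; controls received saline. Drug was given at 30 mg/kg ip daily for up to 5 days in 10% DMSO/90% saline (vehicle alone for controls), with sacrifice on day 6. Right lungs were formalin-fixed, sectioned at 4 μm and HE-stained. A histologist scored three images per lung blind; dead animals were excluded.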

Mus musculus [6] = assay: Antiinflammatory activity against bleomycin-induced acute lung injury C57BL/6 mouse model assessed as reduction in inflammatory cell infiltration in lung at 30 mg/kg, ip administered for upto 5 days by HE-staining based assay; type: functional, organism-based; details: time day <=5; how it was run: as §2
[7] = Inhibition of elastase (unknown origin) at 1.25 uM by fluorescence microtiter plate method relative to control; details: Homo sapiens
How it was run: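 Single-concentration screen: elastin substrate and elastase were incubated with test compounds at 1.25 μM in the EnzChek fluorescence elastase format (40 min, rt). Activity was read against controls, with three repeats.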

Homo sapiens = organism: Homo sapiens; assay: Inhibition of elastase (unknown origin) at 2.5 uM by fluorescence microtiter plate method relative to control
How it was run: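 Elastin substrate plus elastase incubated with a single inhibitor level (reference inhibitor MeOSu-AAPV-CMK at 2.5 μM, others at 1.25 μM). EnzChek DQ elastin fluorescence, ex 485/em 535 nm, 40 min at room temperature. Three repeats.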

[8] = Cytotoxicity against human 293T/ACE2 cells assessed as reduction in cell viability upto 100 uM incubated for 24 hrs by CCK-8 assay; type: toxicity, cell-based; details: 293t/ace2, 24 h
How it was run: (§3)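 Cells (ACE2-overexpressing 293T stable line or BEAS-2B lung epithelial) were seeded at 1 × 10^4 per well and left about 12 h to adhere. They were exposed to graded compound concentrations for 24 h. CCK-8 was added and incubated 2 h at 37 °C, then OD450 read. Viability was expressed as percentage; IC50 was computed.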

Neutrophil elastase [9] = molecular target: T1, Neutrophil elastase (Homo sapiens, UniProt P08246); assay: Inhibition of human neutrophil elastase; how it was run: as §1
T1 sequence (P08246 whole entry): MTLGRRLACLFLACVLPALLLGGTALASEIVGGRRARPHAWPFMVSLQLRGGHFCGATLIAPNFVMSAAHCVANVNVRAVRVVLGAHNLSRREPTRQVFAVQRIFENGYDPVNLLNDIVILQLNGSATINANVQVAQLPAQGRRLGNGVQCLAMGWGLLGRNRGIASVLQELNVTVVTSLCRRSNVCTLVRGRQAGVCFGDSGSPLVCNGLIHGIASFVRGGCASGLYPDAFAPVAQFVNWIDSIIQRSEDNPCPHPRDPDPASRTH

BEAS-2B = assay: Cytotoxicity against human BEAS-2B cells assessed as reduction in cell viability upto 100 uM incubated for 24 hrs by CCK-8 assay; type: toxicity, cell-based; how it was run: as §3
Neutrophil elastase [10] = molecular target: T1, Neutrophil elastase; assay: Inhibition of human neutrophil elastase incubated for 40 mins in presence of DQ elastin by fluorescence microtiter plate method

| inhibition [7] | SMILES | IC50 [1] [nM] | Activity (Mus musculus [3]) | fold change (FC) (Mus musculus [4]) | Activity (Mus musculus [5]) | Activity (Mus musculus [6]) | other results |
| --- | --- | --- | --- | --- | --- | --- | --- |
| – | CC(C)(C)C(=O)Oc1ccc(S(=O)(=O)Nc2ccccc2C(=O)NCC(=O)O)cc1 | 2960 | Active | 1 | Active | Active | IC50 [2]: 44 nM |
| 46.6% | CCC[C@@H]1NC(=O)[C@@H](NC(=O)[C@H](C)NC(=O)CNC(=O)c2ccc(O[Si](C)(C)C(C)(C)C)cc2)CNC(=O)[C@H](CS(=O)(=O)O)NC(=O)/C=C/c2csc(n2)[C@H](Cc2ccc(O[Si](C)(C)C(C)(C)C)cc2)NC(=O)C(=O)[C@H]([C@@H](C)CC)NC1=O | – | – | – | – | – | – |
| – | COC(=O)CCC(=O)N[C@@H](C)C(=O)N[C@@H](C)C(=O)N1CCC[C@H]1C(=O)N[C@H](C(=O)CCl)C(C)C (MeOSuc-AAPV-CH2Cl) | – | – | – | – | – | inhibition (Homo sapiens): 23.2% |
| 94% | CCC[C@@H]1NC(=O)[C@@H](NC(=O)[C@H](C)NC(=O)CNC(=O)c2ccc(O)cc2)CNC(=O)[C@H](CS(=O)(=O)O)NC(=O)/C=C/c2csc(n2)[C@H](Cc2ccc(O)cc2)NC(=O)C(O)[C@H]([C@@H](C)CC)NC1=O (some centres undefined) ({Benzoyl(4-OH)}-GA[Dap][Nva][X3][X2][Cya]; lactam 3-C) | – | – | – | – | – | – |

| SMILES | inhibition [7] | IC50 [1] [nM] | Activity (Mus musculus [3]) | fold change (FC) (Mus musculus [4]) | Activity (Mus musculus [5]) | Activity (Mus musculus [6]) | other results |
| --- | --- | --- | --- | --- | --- | --- | --- |
| CCC[C@@H]1NC(=O)[C@@H](NC(=O)[C@H](C)NC(=O)CNC(=O)c2ccc(O)cc2)CNC(=O)[C@H](CS(=O)(=O)[O-])NC(=O)/C=C/c2csc(n2)[C@H](Cc2ccc(O)cc2)NC(=O)C(=O)[C@H]([C@@H](C)CC)NC1=O.[Na+] ({Benzoyl(4-OH)}-GA[Dap][Nva][X1][X2][Cya]; lactam 3-C) | 3.6% and 3.8% | 114 | Active | 1 | Active | Active | Activity [8]: Non-Toxic; IC50 (Neutrophil elastase [9]): 0.034 nM; Activity (BEAS-2B): Non-Toxic; IC50 (Neutrophil elastase [10]): 321 nM |
